Source: PubChem
Rtt109 HAT inh: inhibitors of C. albicans Rtt109/Vps75 HAT, primary screen, biochemical, ThioGlo CoA-SH fluorescence, plate reader; Histone acetyltransferase RTT109 (Candida albicans (strain SC5314 / ATCC MYA-2876)), …; purified Rtt109/Vps75, 4 h; inhibition, % at 34.9 µM; 0.16% of 330,000 active; AID 540336, 2011;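 active means inhibition of at least 50% in every replicate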
GASC-1 inh: inhibitors of GASC-1 histone demethylase, primary screen, biochemical, fluorescence, DELFIA europium; 0.069% of 330,000 active; Lysine-specific demethylase 4C (Homo sapiens), Q9H3R0; GST-JMJD2C(1-420) H3K9me3 demethylation; inhibition, % at 2.35 µM;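 active means more than half of a compound's replicate wells show inhibition beyond 50%, single wells judged on their own value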;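 further: signal counts dimethyl H3K9 product captured on neutravidin plate; 0% = median of DMSO wells and 100% = 0.3 times that DMSO median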
Target sequence (Q9H3R0 1-420 limits assumed): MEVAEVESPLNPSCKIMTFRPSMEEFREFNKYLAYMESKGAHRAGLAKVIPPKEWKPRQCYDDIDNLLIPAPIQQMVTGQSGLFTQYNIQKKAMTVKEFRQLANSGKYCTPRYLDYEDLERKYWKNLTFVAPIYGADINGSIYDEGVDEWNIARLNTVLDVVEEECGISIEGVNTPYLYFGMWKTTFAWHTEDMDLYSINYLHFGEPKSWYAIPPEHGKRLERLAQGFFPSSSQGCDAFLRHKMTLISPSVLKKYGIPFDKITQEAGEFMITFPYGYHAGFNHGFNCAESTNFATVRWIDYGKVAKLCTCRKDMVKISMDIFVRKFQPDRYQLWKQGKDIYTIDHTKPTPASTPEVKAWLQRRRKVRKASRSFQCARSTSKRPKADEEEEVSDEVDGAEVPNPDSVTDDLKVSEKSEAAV
T cell HTS: modulators of CD8 T cell-vesicle binding, primary screen, mouse 2C CD8+ T cells, flow cytometry | response (vesicle binding), % at 7 µM | 0.068% of 330,000 active | 2C CD8+ T cell-vesicle binding; stronger effect = lower value;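 active means response, share of CD8 T cells binding vesicles, and their 90th percentile fluorescence all below set limits, cut at about 80% in these data, passing the limit was not always enough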;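 further: values below 100% mean blocked vesicle binding to the CD8+ T cells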
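Material: murine 2C transgenic CD8+ T lymphocytes / Also added: QL9-peptide-loaded Drosophila micro-vesicles bearing Ld, ICAM-1 and B7-1 / Schedule: binding step 1.5 h, 37 °C, antibody labelling 20 min, ice / Signal: flow cytometry, PE anti-B7-1 (FL2) versus Alexa647 anti-CD8 (FL8), PFA-fixed / Evaluation: percent CD8+ FL2 mean versus row control / Benchmarks: naked versus QL9-loaded vesicles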
GRIN3A LBD mod: binders of NR3A ligand-binding domain, primary screen, biophysical, differential scanning fluorimetry, uHTS; Glutamate receptor ionotropic, NMDA 3A (GRIN3A) ligand-binding domain; NR3A LBD differential scanning fluorimetry, Tm shift; 0% = protein alone, 100% = glycine-bound protein; Tm shift relative to glycine control, % at 25 µM; 2.5% of 340,000 active;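 active means melting temperature shift of at least 10% of the positive control shift, at one fixed dose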
* marks the source's active call; other numbers are inactive results. Hits are enriched below; roughly 2.8% of the tested compounds scored in any of these assays.

`Nc1cc(-c2ccncc2)c[nH]c1=O` gave Rtt109 HAT inh 8.0, GASC-1 inh inconclusive, T cell HTS 639.1 and GRIN3A LBD mod 12.9*.
Screening CN1CCC(CNC(=O)Nc2csc3ccccc23)CC1 returned Rtt109 HAT inh 1.9, GASC-1 inh -2.6, T cell HTS 407.5 and GRIN3A LBD mod 1.3.
Screening O=C(COC(=O)CCC(=O)c1cccs1)NCCc1ccccc1 returned Rtt109 HAT inh -2.6, GASC-1 inh 9.6, T cell HTS 394.1 and GRIN3A LBD mod 5.5.
`O=C(N/N=C/c1cc(Br)cc(Cl)c1O)c1ccc2c(c1)OCO2` gave Rtt109 HAT inh -2.2, GASC-1 inh 3.3, T cell HTS 616.0 and GRIN3A LBD mod 10.5*.
Screening COc1ccc(S(=O)(=O)N2CCOCC2)cc1C(=O)Nc1ccc2c(c1)OCO2 returned Rtt109 HAT inh -9.8, GASC-1 inh -0.2, T cell HTS 320.8 and GRIN3A LBD mod 2.1.
For Nc1ccc2nc(-c3cccc(-c4nc5ccc(N)cc5[nH]4)n3)[nH]c2c1 the results were Rtt109 HAT inh 5.7, GASC-1 inh -2.9, T cell HTS 308.5 and GRIN3A LBD mod -6.2.
CCOc1ccc(/C=C/C2=Cc3c(sc(NC(=O)CSc4n[nH]c(N)n4)c3C#N)C(C)(C)C2)cc1 was read as Rtt109 HAT inh 16.3, GASC-1 inh -0.5, T cell HTS 196.3 and GRIN3A LBD mod 14.2*.
`CC1O[C@@H](OCC2O[C@@H](Oc3cc(O)c4c(c3)OC(c3ccc(O)cc3)CC4=O)[C@H](O)[C@@H](O)[C@@H]2O)[C@H](O)[C@H](O)[C@H]1O` (stereo not given in full) gave Rtt109 HAT inh -13.1, GASC-1 inh 3.0, T cell HTS 642.9 and GRIN3A LBD mod 0.7.
`NC1=NC2(CCCCC2)N(c2ccc(F)cc2)C(N)=N1` gave Rtt109 HAT inh -12.1, GASC-1 inh -11.8, T cell HTS 108.2 and GRIN3A LBD mod 20.1*.
Screening CCNC(=S)Nc1ccc(C)c(S(=O)(=O)Nc2ccccc2OC)c1 returned Rtt109 HAT inh -4.0, GASC-1 inh -11.6, T cell HTS 153.0 and GRIN3A LBD mod -0.2.
`Cc1nc(SCC(=O)Nc2ccc(CN3CCCC3)cc2)c2c(C)c(C)sc2n1` gave Rtt109 HAT inh 10.6, GASC-1 inh -2.9, T cell HTS 487.2 and GRIN3A LBD mod -1.4.
`COc1cc(/C=C2/SC(=Nc3ccc(O)cc3)NC2=O)cc(OC)c1O` gave Rtt109 HAT inh 5.2, GASC-1 inh 8.8, T cell HTS 193.1 and GRIN3A LBD mod 10.9*.
O=C(Cn1c(-c2ccccc2)noc1=O)NCc1ccccc1 was read as Rtt109 HAT inh -5.0, GASC-1 inh 1.9, T cell HTS 476.8 and GRIN3A LBD mod 12.7*.
`CCOC(=O)c1[nH]c2ccc(F)cc2c1NC(=O)c1cc(OC)c(OC)c(OC)c1` gave Rtt109 HAT inh -3.4, GASC-1 inh 9.1, T cell HTS 220.9 and GRIN3A LBD mod -7.0.
For COc1ccc(NC(=O)c2ccc(NC(=O)CSc3nc(N)cc(=O)[nH]3)cc2)cc1 the results were Rtt109 HAT inh -8.5, GASC-1 inh 12.2, T cell HTS 294.4 and GRIN3A LBD mod 11.0*.
`O=C(CSc1nnc2c(n1)[nH]c1ccccc12)NCc1ccccc1F` gave Rtt109 HAT inh -9.8, GASC-1 inh 5.5, T cell HTS 370.8 and GRIN3A LBD mod -1.2.
`NC(=O)c1ccsc1NC(=O)CSc1n[nH]c(N)n1` gave GASC-1 inh 5.5, T cell HTS 418.3 and GRIN3A LBD mod 2.1.
For COc1ccc(N2C(S)=C(C#N)C(=O)NC2c2ccco2)cc1 (stereo not given) the results were Rtt109 HAT inh 62.7*, GASC-1 inh 9.5, T cell HTS 99.8 and GRIN3A LBD mod 5.7.
`Cc1ccc(C(=O)OCC(=O)c2c[nH]c3ccccc23)cc1` gave GASC-1 inh -7.2, T cell HTS 281.2 and GRIN3A LBD mod -2.2.
`CCOc1ccc(NC(=O)COC(=O)CCCc2c[nH]c3ccccc23)cc1` gave Rtt109 HAT inh 3.9, GASC-1 inh 7.8, T cell HTS 221.3 and GRIN3A LBD mod 27.6*.
`O=C(OCC(=O)N1CCCC1)c1cnc(Cl)c(Cl)c1` gave Rtt109 HAT inh -0.5, GASC-1 inh 3.7, T cell HTS 326.0 and GRIN3A LBD mod -10.1.
